# BaF3 tox: parental Ba/F3 viability inhibition as JAK2V617F counter-screen; CellTiter-Glo ATP luminescence; AID 1486; inhibition, % at 5.6 µM; 220,000 tested, 1.1% active;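 active = inhibition above a per-campaign cutoff, the mean inhibition of all tested compounds plus 3 SD, cut at about 27% in these data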;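 also: 0% = DMSO wells and 100% = JAK Inhibitor I control wells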
# Ba/F3 V617F tox: lowers viability of Ba/F3 cells expressing EpoR and JAK2V617F; ATP luminescence; inhibition, % at 5.6 µM; 220,000 tested, 1.1% active;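 active = inhibition above the campaign mean plus 3 SD over all tested compounds, cut at about 24% in these data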;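 also: cytokine-independent growth of Ba/F3 cells driven by EpoR plus mutant JAK2; 0% = DMSO-treated cells and 100% = JAK inhibitor I control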
# L major viab: Leishmania major promastigote growth inhibition | 200,000 tested, 9% active | AID 1063 | Leishmania major promastigotes, resazurin fluorescence viability | inhibition, % at 10 µM; in the data active = inhibition above about 50%;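 also: promastigotes grown with compound for 44 hours at 28 °C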
# APP 5UTR inh: APP translation inhibition; AID 1285; SH-SY5Y APP 5'UTR-luciferase reporter, luminescence; inhibition, % at 2 µM; 190,000 tested, 0.82% active;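 active = inhibition above a set limit, derived from the sample mean plus 3 SD, cut at about 45% in these data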
# MT stabilizer: stabilizes microtubules in HeLa cells. % tubulin-high responders, % at 10 µM. HeLa tubulin immunostaining HCS, 24 h; share of cells brighter than vehicle mean+2SD. AID 2205. 200,000 tested, 0.83% active;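 active = plate Z-score above 3 for both tubulin-high and condensed-nucleus cell shares, with cell loss under 80%, at 10 µM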;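 also: anti alpha tubulin signal scored within the nucleus-defined area of each cell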
# b-catenin transl: alters nuclear translocation of beta-catenin in HeLa cells; AID 1665; immunofluorescence imaging; nuclear translocation activity, % at 5 µM; 190,000 tested, 0.3% active;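 active = nuclear translocation activity above 50% at 5 µM, with a well cell count of 50 or more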;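 also: per-cell ratio of nuclear to cytoplasmic median beta-catenin stain intensity; plate controls were DMSO negative control for no effect and GSK-3 inhibitor IX positive control for full effect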
#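 Read-out: Nuclear/cytoplasmic beta-catenin signal ratio, % activation | Assay system: Human HeLa cell line | Times: 24 h compound exposure at 37°C, 5% CO2 | Signal: Fluorescence imaging of beta-catenin antibody stain plus DAPI | Dosing: 5 µM primary, 0.02–20 µM confirmation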
# * hit, by the source's call; x = not tested or not shown. Only some compounds are listed: those with a hit (about 9.6% of all), similar ones and a draw of the others.
SMILES,BaF3 tox,Ba/F3 V617F tox,L major viab,APP 5UTR inh,MT stabilizer,b-catenin transl
CCS(=O)(=O)N1CCN(Cc2ccncc2)CC1,3.4,-0.9,-3.2,-12.9,5.1,-0.4
Cc1ccccc1-n1c(C)nnc1SCC(=O)N1CCc2ccccc2C1,5.2,-2.9,50.4*,0.4,1.3,x
Clc1ccc(/C=N/N2CCN(Cc3ccccc3Cl)CC2)cc1,6.7,3.4,-0.9,-0.5,2.8,0.6
COc1cc(/C=C/C(=O)c2c(O)ccc3c(C)cc(=O)oc23)ccc1O,8.9,8.6,99.4*,-10.9,2.9,1.6
COc1ccc(C2NCCc3c2[nH]c2ccccc32)cc1COc1ccc(F)cc1 (configuration not stated),7.4,4.8,100.3*,-0.4,40.2,x
O=S1(=O)CCC(NC(=S)SCCOc2ccccc2)C1 (configuration not stated),5.1,0.7,92.2*,10.7,5.0,1.2
Cc1nn(-c2ccccc2Cl)c(Cl)c1/C=N/Nc1cccc(C(=O)O)c1,3.7,-2.6,25.4,-2.7,4.3,-1.0
Cc1cc(F)ccc1NCC(=O)Nc1ccccc1Br,-1.4,-4.3,-3.0,0.3,6.9,-1.7
CCOC(=O)/C(=C/Nc1ccc(F)c(F)c1)[N+](=O)[O-],-0.7,-4.1,x,x,x,-0.5
COc1ccc(Cl)cc1N1Cc2ccccc2C1,4.8,-0.6,-1.8,-4.0,1.0,0.9
CCCC(=O)Nc1nc(C)c(-c2csc(Nc3ccccc3OC)n2)s1,4.0,0.0,59.3*,0.7,19.9,8.1
CN(c1cccc(NC(=O)c2ccc(N(C)S(=O)(=O)c3ccccc3)cc2)c1)S(C)(=O)=O,8.0,1.0,61.7*,-15.7,2.9,0.3
COC(=O)COc1cc(OCC(=O)OC)c2c(C)c(Cl)c(=O)oc2c1,2.2,0.6,50.8*,14.7,4.7,1.5
CC1=C(C#N)C(c2cccnc2)C2=C(CC(c3ccc(Cl)cc3)CC2=O)N1 (configuration not stated),7.3,-1.7,99.7*,-0.8,2.1,x
COc1ccc(/C=N/N2CCN(c3ccncc3S(=O)(=O)N3CCCCC3)CC2)cc1,3.6,-0.7,36.0,26.0,2.0,0.0
O=C(Cn1c2c(c(-c3ccccc3Cl)cc1=O)CCC2)NCCCN1CCOCC1,1.2,-2.6,x,x,x,0.8
O=c1cc(CN2CCN(c3ccccc3F)CC2)c2cc3c(cc2o1)CCCC3,4.9,0.9,3.7,2.7,1.7,-0.3
CCN(CC)S(=O)(=O)c1ccc(C)c(NC(=O)Cn2cnc3cc([N+](=O)[O-])ccc3c2=O)c1,2.8,0.0,71.9*,-9.3,2.5,-4.6
C=CCc1cc(Cl)ccc1OCCN(C)C,1.9,-0.6,96.2*,3.1,2.1,-2.6
Cc1ccc2nc(-c3ccc(NC(=S)NC4CC(C)(C)NC(C)(C)C4)cc3)sc2c1,10.2,2.4,97.6*,-167.8,33.8,71.7*
COC(=O)C1=C(N)Oc2cc(N(C)C)ccc2C1c1ccccc1OC (configuration not stated),4.9,-3.8,14.8,66.3*,27.1*,0.6
CCOC(=O)C1CCN(Cc2cccc(OC)c2)CC1,5.1,-0.1,89.7*,21.5,2.3,x
CCCc1nc(SCC(=O)N2CCc3ccccc32)c2c(=O)n(C)c(=O)n(C)c2n1,x,x,x,x,x,0.2
Cc1csc(SCC(=O)NC(C)c2ccccc2)n1 (configuration not stated),-1.5,-2.6,-1.9,-7.9,3.2,-1.8
COc1ccc(/C=N/Nc2cc(N(C)C)nc(N(C)C)n2)cc1,2.0,-4.3,97.9*,-1.4,3.3,-1.8
SMILES,BaF3 tox,Ba/F3 V617F tox,L major viab,APP 5UTR inh,MT stabilizer,b-catenin transl
COc1ccc(S(=O)(=O)N(CCCN2CCCC2=O)Cc2cc3cc(C)c(C)cc3[nH]c2=O)cc1,2.2,-0.7,10.9,-8.0,6.3,-2.0
CC1=C(C(=O)Nc2ccccc2)C(c2ccncc2)C(C#N)=C(SCC(=O)NC2CC2)N1 (configuration not stated),1.4,-3.0,73.3*,10.1,2.8,-2.1
O=C(NN1CCCCC1)c1cccc2ccccc12,9.3,-0.7,-5.6,-12.0,1.8,-1.0
C=CCN(CC=C)C(=O)c1cc2ccccc2c(=O)o1,1.0,1.9,-3.7,11.4,5.1,0.3
Cc1ccc(C)c(-c2cc(C(=O)Nc3sc(C)c(C)c3C(N)=O)c3ccccc3n2)c1,4.3,3.7,60.6*,-1.2,4.5,0.6
c1ccc(CNCC2COc3ccccc3O2)cc1 (configuration not stated),0.9,-2.6,91.2*,-17.5,2.4,-2.3
OCCN1CCN(CCSc2ccccc2)CC1,1.1,-2.7,56.2*,-15.2,1.4,-0.1
O=C(Nc1ccccc1)N1CC=C(c2ccccc2)CC1,5.4,0.5,81.3*,-55.7,4.4,1.3
CCOC(=O)c1sc2nc3c(SCCC(=O)O)cc(C(=O)c4cc(OC)ccc4O)cn3c(=O)c2c1C,7.7,5.2,-12.3,29.6,4.4,5.8
CC(OC(=O)c1ccccc1Br)C(=O)Nc1nc(-c2cccc([N+](=O)[O-])c2)cs1 (configuration not stated),-2.3,-4.8,1.5,-0.8,2.8,-2.4
CN(C)S(=O)(=O)c1ccc(Cl)c(NC(=O)COC(=O)/C=C/c2ccc(S(=O)(=O)N3CCOCC3)cc2)c1,2.1,0.2,-3.2,-8.4,3.1,-1.9
C=C(C)COc1ccc(-c2n[nH]c(C)c2-c2ccc(OC)c(OC)c2)c(O)c1,75.7*,78.0*,x,x,x,13.3
CC(C)(C)NC(=O)C(c1cccs1)N(Cc1cccs1)C(=O)c1csnn1 (configuration not stated),9.3,0.1,3.4,1.0,6.0,2.5
COc1ccc(CCN2C(=O)CC(Cc3ccc(Br)cc3)C2=O)cc1OC (configuration not stated),2.4,0.8,55.9*,9.9,8.1,x
O=C(/C=C/c1ccc(Cl)cc1Cl)Nc1ccncc1,1.9,-0.2,95.2*,-85.5,3.4,2.1
CN(CCC#N)C(=O)COC(=O)c1cccnc1Nc1ccccc1F,2.5,-3.7,-7.7,-10.1,3.6,-2.1
CN(C)CCOCCOc1ccc(Cl)cc1C(C)(C)C,12.6,6.5,97.7*,-10.5,3.1,1.3
COC(=O)C1=C(C)N(CCc2c[nH]c3ccc(OC)cc23)C(=O)C1,6.9,-0.6,17.9,-2.6,2.1,-0.4
CCOc1cc(S(=O)(=O)N2CCC(Cc3ccccc3)CC2)c(OCC)cc1-n1cnnn1,8.6,1.2,23.2,1.0,2.5,-7.8
Cc1ccccc1C(=O)NC(C(=O)Nc1nc2c(s1)CCCC2)C(C)C (configuration not stated),10.3,2.9,50.1*,17.7,2.2,0.0
O=C(CSc1ccncc1)Nc1ccc2ccccc2c1,1.2,-1.7,90.8*,3.2,2.7,-0.4

# High-throughput results as filed in PubChem.
